Consider 23 compounds from ChEMBL document CHEMBL1133178, “Synthesis and evaluation of "AZT-HEPT", "AZT-pyridinone", and "ddC-HEPT" conjugates as inhibitors of HIV reverse transcriptase” (J Med Chem, 2000).

Test [1] has as its target Human immunodeficiency virus type 1 reverse transcriptase (Human immunodeficiency virus 1) (UniProt Q72547). As to the kind of experiment: Cytotoxic concentration which reduces the cell viability of HIV-1 LAI infected T4 lymphoblastoid CEM-SS cells by 50%. It counts as functional, cell-based.
In test [2] the test system is MT4. In words: Cytotoxic concentration which reduces the cell viability of HIV-1 IIIB infected T4 lymphoblastoid MT-4 cells by 50%. The settings on record: Homo sapiens. The format is functional. A digest of the protocol:
(§1)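 Cytotoxicity was run in parallel, in the same experiment, on uninfected, compound-treated MT-4 or CEM-SS cells cultured 5 days. Viability was measured by MTT reduction to formazan (OD 540 nm). CC50 is the concentration reducing viability by 50%, calculated by median-effect analysis; means of duplicates.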

The test system of test [3] is MT4. In words: Effective concentration. required to achieve 50% inhibition of HIV-1 IIIB multiplication in hT4 lymphoblastoid MT-4 cells using MTT assay. The settings on record: Homo sapiens. The format is functional, cell-based. In a few lines:
(§2)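 MT-4 cells infected with 50 TCID50 of HIV-1 IIIB; 30 min adsorption, free virus washed off, then cultured with a range of compound concentrations for 5 days. Protection from virus-induced cytopathogenicity was read by MTT reduction (OD 540 nm). EC50 taken from a median-effect plot of dose-effect data; means of duplicate experiments.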
For orientation: Tetrazolium assays rely on reduction of a dye to a coloured formazan, in cell work by metabolically active cells.

A short description of test [4]: (§3) Cytotoxic concentration which reduces the cell viability of HIV-1 IIIB infected PBM (peripheral blood mononuclear) cells. The format is functional. As to conditions: Homo sapiens.
The nature of test [5]: Effective concentration required to achieve 50% inhibition of HIV-1 IIIB multiplication in PBM (peripheral blood mononuclear) cells. The format is functional, Homo sapiens.
Test [6] can be described thus: Effective concentration required to achieve 50% inhibition of HIV-2 D194 multiplication in PBM (peripheral blood mononuclear) cells. The format is functional, Homo sapiens.
The subject of test [7] is CEM-SS. In words: Effective concentration required to achieve 50% inhibition of HIV-1 181C (nevirapine-resistant HIV-1) multiplication in CEM-SS cells. It counts as functional, cell-based. The settings on record: Homo sapiens. A digest of the protocol:
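CEM-SS cells infected with 100 TCID50 of nevirapine-resistant HIV-1, 30 min adsorption, then washed to remove free virus. Cultured with a range of compound concentrations for 5 days. Virus production read as reverse transcriptase activity of virions released into culture supernatants. EC50 taken from a computer-generated median effect plot of dose-effect data; means of duplicate experiments.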

Test [8] relates to MT4. The description is as §3. It counts as functional, cell-based. As to conditions: Homo sapiens.
Test [9] in a line: concentration of compound which reduces the cell viability by 50% against PBM (peripheral blood mononuclear) cells infected with HIV-1 IIIB cells. The settings on record: Homo sapiens. The format is functional.
Test [10] has as its system MT4. In words: Cytotoxic concentration. which reduces the cell viability of […] T4 lymphoblastoid MT-4 cells by 50%. The format is functional. The settings on record: Homo sapiens. A digest of the protocol: as §1
Test [11] relates to MT4. In words: Effective concentration required to achieve 50% inhibition of HIV-1 IIIB multiplication in hT4 lymphoblastoid MT-4 cells using MTT assay. The settings on record: Homo sapiens. The format is functional, cell-based. A digest of the protocol: as §2
Test [12] is described as follows: Effective concentration. required to achieve 50% inhibition of HIV-2 D194 multiplication in PBM (peripheral blood mononuclear) cells. It counts as functional, Homo sapiens.
In test [13] the target is Human immunodeficiency virus type 1 reverse transcriptase (Human immunodeficiency virus 1) (UniProt Q72547). In words: Cytotoxic conc. which reduces the cell viability of HIV-1 LAI infected T4 lymphoblastoid CEM-SS cells by 50%. It counts as functional, cell-based.
In test [14] the test system is MT4. As to the kind of experiment: Cytotoxic conc. which reduces the cell viability of […] T4 lymphoblastoid MT-4 cells by 50%. It counts as functional. As to conditions: Homo sapiens. In a few lines:
as §1

Test [15] is described as follows: Effective conc. required to achieve 50% inhibition of HIV-1 IIIB multiplication in PBM (peripheral blood mononuclear) cells. The format is functional, Homo sapiens.
Test [16] can be described thus: Effective conc. required to achieve 50% inhibition of HIV-2 D194 multiplication in PBM (peripheral blood mononuclear) cells. It counts as functional, Homo sapiens.

A word on the CC50: it is the concentration at which the toxic effect on the cells reaches its halfway point. Read a high CC50 as better tolerance by the cells. By EC50 is commonly meant the midpoint of the concentration-response curve. Higher therefore signals lower potency in that assay. `[N-]=[N+]=NC1CC(n2cc(CCC(=O)NCCCCN)c(=O)[nH]c2=O)OC1CO` (configuration not stated): the cytotoxic concentration (CC50) in [1], in test [2] and in [4] was over 100 µM throughout. The EC50 in [3], in test [5] and in [6] was over 100 µM in each case.
Take `CCc1c(Sc2cc(C)cc(C)c2)n(CCCCC(=O)NCCCCCCCCCCNC(=O)CCc2cn(C3CC(N=[N+]=[N-])C(CO)O3)c(=O)[nH]c2=O)c(=O)[nH]c1=O` (configuration not stated): the CC50 in test [1] was over 25 µM; in test [2], 10 µM; in test [9], over 25 µM. For the same compound, the concentration for a half-maximal effect (EC50) in test [7] was over 25 µM; in [8] it was over 10 µM; in test [5], 5.1 µM; in test [6], over 25 µM.
Consider `CCc1c(C)nc(O)c(NC(=O)CCCCCCCCC(=O)OC)c1Cc1cc(C)cc(C)c1`, for which the CC50 in test [1] was over 10 µM.
As to `COC(=O)CCc1cn(C2CC(N=[N+]=[N-])C(CO)O2)c(=O)[nH]c1=O` (configuration not stated), the CC50 in test [1], in test [10] and in test [4] was over 100 µM throughout. The EC50 in [11], in test [5] and in test [12] was over 100 µM each time.
On to `CCc1c(C)nc(O)c(NC(=O)CNC(=O)CNC(=O)OC(C)(C)C)c1Cc1cc(C)cc(C)c1`, for which the CC50 in [1] was over 100 µM.
As for `Nc1ccn([C@H]2CC[C@@H](CO)O2)c(=O)n1` [ZALCITABINE], the results for the half-maximal cytotoxic concentration (CC50) in [13], in test [14] and in test [4] were 34 µM, over 100 µM and 10 µM, respectively. Moreover, the EC50 in test [11] was 2.4 µM; in [15] it was 0.016 µM; in test [16], 0.07 µM.
`CCc1c(C)nc(O)c(NC(=O)CCCCCCCCCNC(=O)OC(C)(C)C)c1Cc1cc(C)cc(C)c1` came in with a CC50 in test [1] of over 10 µM.
Consider `Cc1cn(C2CC(N=[N+]=[N-])C(CO)O2)c(=O)n(CCC(=O)NCCCCCCCCCCN)c1=O` (configuration not stated), for which the CC50 is 60 µM in test [1], over 100 µM in test [2] and 80 µM in test [4]. In addition, the EC50 in test [11] is over 100 µM; in test [5], 40 µM; in [6] it was over 100 µM.
Consider `CCc1c(C)nc(O)c(NC(=O)CNC(=O)CN)c1Cc1cc(C)cc(C)c1`, for which the half-maximal cytotoxic concentration (CC50) in test [1] is over 100 µM.
Still for that read-out and setting: with `CCc1c(C)nc(O)c(NC(=O)CCCC(=O)OC)c1Cc1cc(C)cc(C)c1` the figure was over 100 µM.
Turning to `CCc1c(Sc2cc(C)cc(C)c2)n(CCCCC(=O)NCCCCCCCCCCCCNc2ccn(C3CCC(CO)O3)c(=O)n2)c(=O)[nH]c1=O` (configuration not stated), the results for the half-maximal cytotoxic concentration (CC50) in test [1], in test [2] and in [4] were over 25 µM, over 10 µM and over 10 µM, respectively. Besides, the EC50 in test [7] was 0.53 µM; in [11] it was 6.2 µM; in test [5], 0.46 µM.
Compound `CCc1c(C)nc(O)c(NC(=O)CCCC(=O)O)c1Cc1cc(C)cc(C)c1` returned a CC50 in test [1] of 28 µM.
In test [1], `CCc1c(C)nc(O)c(NC(=O)CCCCCCCCCN)c1Cc1cc(C)cc(C)c1` gave a CC50 of over 66 µM.
As to `Cc1cn([C@H]2C[C@H](N=[N+]=[N-])[C@@H](CO)O2)c(=O)[nH]c1=O` [ZIDOVUDINE], the CC50 in test [13] was over 100 µM; in [14], over 100 µM; in test [4], 75 µM. Moreover, the EC50 stood at 0.02 µM in test [11], 0.001 µM in test [15] and 0.006 µM in test [16].
Take `CCc1c(Sc2cc(C)cc(C)c2)n(CCCCC(=O)NCCCCNC(=O)CCc2cn(C3CC(N=[N+]=[N-])C(CO)O3)c(=O)[nH]c2=O)c(=O)[nH]c1=O` (configuration not stated): the CC50 in test [1] was over 55 µM; in test [2] it was over 10 µM; in [4] it was over 50 µM. The EC50 in [7] is over 50 µM; in test [11], over 10 µM; in test [5], 4.3 µM; in [6], over 50 µM.
In turn, `CCc1c(C)nc(O)c(NC(=O)CCCCCCCCC(=O)O)c1Cc1cc(C)cc(C)c1` came in with a CC50 in test [1] of over 10 µM.
Consider `CCOC(=O)CCn1c(=O)c(C)cn(C2CC(N=[N+]=[N-])C(CO)O2)c1=O` (configuration not stated), for which the CC50 in test [1], in test [2] and in [4] was over 100 µM in each case. Besides, the EC50 in [11] amounted to 4.3 µM; in [5], 2.1 µM; in test [6], 8 µM.
`CCc1c(Sc2cc(C)cc(C)c2)n(CCCCC(=O)NCCCCCCCCCCNC(=O)CCn2c(=O)c(C)cn(C3CC(N=[N+]=[N-])C(CO)O3)c2=O)c(=O)[nH]c1=O` (configuration not stated): the cytotoxic concentration (CC50) is over 25 µM in test [1], over 10 µM in [2] and over 25 µM in test [4]. Besides, the EC50 was 23 µM in test [7], over 10 µM in [11], 5.5 µM in test [5] and over 25 µM in [6].
`CCc1c(Sc2cc(C)cc(C)c2)n(CCCCC(=O)OC)c(=O)[nH]c1=O`: the cytotoxic concentration (CC50) in test [1] is over 33 µM; in test [2], over 10 µM; in [4], over 33 µM. For the same compound, the EC50 is over 33 µM in [7], 0.33 µM in test [11], 0.18 µM in [5] and over 33 µM in test [6].
As for `NCCCCCCCCCCCCNc1ccn(C2CCC(CO)O2)c(=O)n1` (configuration not stated), the results for the CC50 in test [1], in test [2] and in test [4] were 48 µM, over 100 µM and 61 µM, respectively. For the same compound, the results for the EC50 in test [11], in test [5] and in [6] were 100 µM, 2.9 µM and 4.7 µM, respectively.
Regarding `[N-]=[N+]=NC1CC(n2cc(CCC(=O)NCCCCCCCCCCN)c(=O)[nH]c2=O)OC1CO` (configuration not stated), the CC50 in test [1] was determined as 38 µM; in [2], 60 µM; in test [4], 77 µM. The results for the EC50 in [11], in test [5] and in test [6] were over 100 µM, 75 µM and 68 µM, respectively.
Consider `COC(=O)CCCNC(=O)CCc1cn(C2CC(N=[N+]=[N-])C(CO)O2)c(=O)[nH]c1=O` (configuration not stated), for which the CC50 in test [1] was over 100 µM; in test [2] it was 75 µM; in [4], over 100 µM. Moreover, the EC50 in test [11], in test [5] and in test [6] was over 100 µM in each case.
The compound `CCc1c(C)nc(O)c(N)c1Cc1cc(C)cc(C)c1` returned a CC50 in test [1] of over 10 µM.
